VLA-4 inh = inhibition in a human VLA-4 binding assay; 330,000 compounds, 0.2% hits; VLA-4 expressing cells, ligand binding flow cytometry; inhibition, % (about 7 µM as worked out from the volumes in the protocol); in the data active means inhibition above about 50%
XBP1 UPR activ = adaptive UPR (XBP1) activation; CHO-XBP1 luciferase reporter, IRE1-XBP1 UPR activation, luminescence; percent of tunicamycin response, DMSO as zero; 330,000 compounds, 0.33% hits; AID 463104; activation, % at 20 µM;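 active means versus positive control, 20 µM dose yields 30% or more activation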;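 further: 100% = tunicamycin at 10 µg/mL and 0% = DMSO only wells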
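Material: IRE1-XBP1 luciferase reporter CHO line / Quantity: one thousand reporter cells per well / Buffer or medium: F12 with 10% serum / Compound: 20 µM single concentration, DMSO 1% / Times: 6 h treatment, 37 °C / Detection: Steady-Glo luciferase glow luminescence, 10 min after reagent addition / Benchmarks: tunicamycin high, DMSO low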
CHOP inh = blocks CHOP induction under ER stress | inhibition, % at 10 µM | 220,000 compounds, 3.8% hits | AID 2732 | CHO-K1 CHOP-promoter luciferase, tunicamycin-induced, 15-18 h;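 active means compounds that reduced the stress-induced luciferase reporter signal by more than about 70% of percent inhibition, limit read from the data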;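 further: 0% = tunicamycin plus vehicle and 100% = wells without tunicamycin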
B2AR ag = agonists of human beta-2 adrenergic receptor inducing internalization; P07550; AID 504454; response, % (concentration not given with the values); 340,000 compounds, 0.43% hits; Am2.2-beta2AR cells, FAP receptor internalization, flow cytometry;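 active means response above a set limit, near 3 SD of response in nonfluorescent compounds, cut at about 42% in these data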
Target sequence (P07550 whole entry, looked up): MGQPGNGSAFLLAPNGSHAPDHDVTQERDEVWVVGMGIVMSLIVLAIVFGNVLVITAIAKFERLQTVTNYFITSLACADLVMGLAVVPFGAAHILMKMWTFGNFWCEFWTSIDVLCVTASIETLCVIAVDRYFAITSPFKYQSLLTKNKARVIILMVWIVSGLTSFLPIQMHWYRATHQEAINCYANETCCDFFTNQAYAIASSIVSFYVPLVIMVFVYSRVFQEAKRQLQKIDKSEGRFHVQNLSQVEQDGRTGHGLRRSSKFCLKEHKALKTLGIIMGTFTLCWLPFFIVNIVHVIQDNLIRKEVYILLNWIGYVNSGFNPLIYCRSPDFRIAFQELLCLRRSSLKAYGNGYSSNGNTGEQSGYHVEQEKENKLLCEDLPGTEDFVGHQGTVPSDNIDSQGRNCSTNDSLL
CHOP UPR activ = apoptotic UPR (CHOP) activation. CHO-CHOP luciferase reporter, luminescence; percent of tunicamycin response over DMSO baseline. activation, % at 10 µM. 330,000 compounds, 0.34% hits. AID 449763;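 active means at 10 µM dose, activation of 40% or more, normalized to positive control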;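 further: 100% = tunicamycin at 10 µg/mL and 0% = DMSO alone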
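Test system: CHO CHOP reporter cells. Input: 500 CHO-CHOP cells per well. Medium: F12 with 10% FBS. Technique: luciferase luminescence. Measure: percent activation relative to tunicamycin control. Dosing: 10 µM compound, 0.5% DMSO. Timing: 16-18 h cell attachment, then 6 h compound exposure, 37 °C.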
* = called active by the depositor; i = inactive; / = no result given. Shown is part of a subset that was picked to be rich in hits.

SMILES	VLA-4 inh	XBP1 UPR activ	CHOP inh	B2AR ag	CHOP UPR activ
O=C(Nc1ccccc1N(C(=O)c1ccco1)S(=O)(=O)c1cccs1)c1ccco1	-4	-4	85*	7	-2
C/C(=N\NC(=O)COc1ccc(C)cc1C(C)C)c1ccc(-n2ccnc2)cc1	-2	3	93*	2	9
CC1CN=C(N(C(=O)Nc2ccccc2)C(C)c2ccccc2)S1 (centres undefined)	-4	-1	12	-1	0
CS(=O)(=O)N(CC(=O)NCc1ccncc1)c1ccc(F)c(Cl)c1	8	-2	0	11	2
CCN(CC)c1ccc(N/C(N)=N/c2nc(C(F)(F)F)cc(=O)[nH]2)cc1	8	4	73*	6	-1
Cc1nn(CCCC(=O)Nc2cc(Oc3ccccc3)cc([N+](=O)[O-])c2)c(C)c1[N+](=O)[O-]	9	-3	61	1	-1
Cc1nn(S(=O)(=O)c2cccs2)c(C)c1Sc1ccc([N+](=O)[O-])cc1	-5	-1	36	10	2
CC1=CC(C)(C)N(C(=O)C(C)N2C(=O)c3ccccc3C2=O)c2c(C)cc(C)cc21 (centres undefined)	/	/	105*	/	/
O=C(O)C(Cc1ccccc1)N1C(=O)/C(=C/c2ccccc2)SC1=S (centres undefined)	18	1	4	7	2
O=[N+]([O-])c1ccc(NCCCNS(=O)(=O)c2ccc(Cl)cc2)c(Cl)c1	15	0	82*	-2	1
COc1ccccc1N1CCN(Cc2nc(N)nc(Nc3ccc(C)c(Cl)c3)n2)CC1	34	4	76*	10	2
COc1ccc(Cn2c(-c3ccc(OC)cc3)nc3c(c(=O)c4ccccc4n3C)c2=O)cc1	9	3	29	/	2
Cc1ccc(NC(=O)OCc2cccs2)cc1	57*	3	/	/	4
O=C(Cc1ccc(Cl)cc1)Nc1cccc(S(=O)(=O)N2CCCCC2)c1	13	-2	/	-6	0
CN1C[C@@H]2[C@@H]3C(=O)N(Cc4ccccc4)C(=O)[C@@H]3[C@](C)(C1=O)N2C(=O)c1ccc(F)cc1	/	/	/	1	/
Cc1cccc(N2CCN(C(=O)Cc3cn(C)c4ccccc34)CC2)c1C	-7	0	82*	0	0
O=C1C(=O)c2c(ccc3ccccc23)-c2ccccc21	/	/	/	9	/
COC(=O)C1=C(CSc2nc3ccccc3o2)NC(=O)NC1c1cc(C)ccc1C (centres undefined)	6	-4	80*	-12	-1
COC(=O)c1c(C)oc2ccc(OC(=O)c3cccs3)cc12	-2	-1	86*	-2	-3
COc1ccc(-c2csc3ncnc(N4CCN(c5ccccc5[N+](=O)[O-])CC4)c23)cc1	2	-2	/	10	1
COc1ccc2[nH]c3c(=O)n(N)c(=O)[nH]c3c2c1	8	-5	/	14	0
COc1ccc(CCN=C(N)NS(=O)(=O)c2ccc3ccccc3c2)cc1	-2	-2	40	10	1
O=S(=O)(c1ccc(Cl)cc1)N1CCN(C(=S)Nc2ccc(F)c(Cl)c2)CC1	i	-3	78*	4	-1
CCCC(C)C(=O)Nc1ccc(F)c(Cl)c1 (centres undefined)	6	0	-11	-2	-3
Cc1sc2ncnc(NCCc3ccc(S(N)(=O)=O)cc3)c2c1C	10	1	73*	1	3
CC1CCC(NC(=O)c2cccc(S(=O)(=O)N3CCN(c4ccc(F)cc4)CC3)c2)CC1 (centres undefined)	-5	2	/	7	9
CN1CCN(CCCNC(=O)c2ccc(/C=C3\Sc4ccccc4N(Cc4ccc(F)cc4)C3=O)cc2)CC1	/	/	-28	99*	/
CCCCCCN(C(=O)CCCCCN1C(=O)NC(c2ccc(-c3ccccc3)cc2)C(C(=O)OCc2ccccc2)=C1C)C(C)C(=O)NCCCC (centres undefined)	34	-1	16	/	2
COc1cc2c(cc1OC)CN(c1nc(CN3CCCC3)nc3sc(C)c(C)c13)CC2	9	2	78*	13	-3
COc1cc(OC)c(NC(=O)c2ccco2)cc1Cl	5	0	72*	16	0
